This note sets out measurements from ChEMBL document CHEMBL1649111, “Restoration of susceptibility of intracellular methicillin-resistant Staphylococcus aureus to beta-lactams: comparison of strains, cells, and antibiotics” (Antimicrob Agents Chemother, 2008).

In brackets after ≈: the same amount, converted by molar mass.

The test system of assay [1] is Staphylococcus aureus. In words: Antimicrobial activity against hospital acquired methicillin-resistant Staphylococcus aureus N4120210 obtained from urinary tract infection of patient infected in human THP-1 cells assessed as increase in bacterial count from original inoculum at low compound concentration after 24 hrs at pH 5.5. The class given is functional, Urine. Summed up:
(§1)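 Bacteria phagocytosed by unactivated human THP-1 macrophages, then incubated 24 h with extracellular antibiotic at about 0.01× to 100× the pH 5.5 broth MIC. CFU per mg cell protein counted against the original inoculum, n = 3. A Hill-equation fit (slope factor 1) gave Emin and Emax, extrapolated to infinitely low and high concentration, and EC50. Static concentration was graphically interpolated.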

For assay [2], the system named is Staphylococcus aureus. In words: Bacteriostatic activity against intracellular hospital acquired methicillin-resistant Staphylococcus aureus ATCC 33591 infected in activated human THP-1 cells assessed as decrease in bacterial growth after 24 hrs at pH 7.4. The class given is functional. Summed up: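 THP-1 cells activated by 24-h culture with phorbol myristate acetate 2 mg/liter, then infected like unactivated THP-1. Cloxacillin dose range in mg/liter for 24 h. CFU per mg cell protein relative to the original inoculum, n = 3. Emin and Emax extrapolated from a Hill fit (slope 1), with EC50 as total drug; static concentration by graphical interpolation.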

The test system of assay [3] is Staphylococcus aureus. In words: Antimicrobial activity against Panton-valentine leukocidin positive community acquired methicillin-resistant Staphylococcus aureus N4042228 infected in human THP-1 cells assessed as decrease in bacterial count from original inoculum at high compound concentration after 24 hrs at pH 5.5. The class given is functional. The method in brief: as §1

In assay [4] the test system is Staphylococcus aureus. Briefly: Antimicrobial activity against hospital acquired methicillin-resistant Staphylococcus aureus HMC546 by broth microdilution method at pH 5.5. It is filed as functional.
In assay [5] the test system is Staphylococcus aureus. In words: Antimicrobial activity against hospital acquired methicillin-resistant Staphylococcus aureus N4120032 obtained from wound infection of patient infected in human THP-1 cells assessed as increase in bacterial count from original inoculum at low compound concentration after 24 hrs at pH 5.5. It is filed as functional. The method in brief: as §1

Assay [6] has as its system Staphylococcus aureus. In words: Antimicrobial activity against beta-lactamase negative methicillin-susceptible Staphylococcus aureus ATCC 25923 infected in human THP-1 cells assessed as decrease in bacterial count from original inoculum at high compound concentration after 24 hrs at pH 5.5. It is filed as functional. Summed up: (§2)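 MSSA ATCC 25923 phagocytized by unactivated THP-1 macrophages; extracellular antibiotic from about 0.01× to 100× the broth MIC at pH 5.5, with gentamicin 0.5 mg/liter to block extracellular growth. CFU per mg cell protein counted at 24 h vs. original inoculum (n = 3). A Hill equation (slope factor 1) gives Emin/Emax, extrapolated to infinitely low/high concentration. Static concentration is read by graphical interpolation.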

The test system of assay [7] is Staphylococcus aureus. In words: Antimicrobial activity against Panton-valentine leukocidin positive community acquired methicillin-resistant Staphylococcus aureus N4090440 obtained from wound infection of patient by broth microdilution method at pH 7.4. It is filed as functional. The method in brief: (§3)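 Minimal inhibitory concentration by broth microdilution at pH 7.4, read in mg/liter. The MRSA genotype was confirmed by mecA PCR, and the SCCmec subgroup was assigned by multiplex PCR.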

Assay [8] has as its system Staphylococcus aureus. In words: Antimicrobial activity against hospital acquired methicillin-resistant and vancomycin-intermediate Staphylococcus aureus NRS126 obtained from bloodstream infection of patient infected in human THP-1 cells assessed as increase in bacterial count from original inoculum at low compound concentration after 24 hrs at pH 5.5. It is filed as functional. The method in brief: as §1

Assay [9] deals with Staphylococcus aureus. In words: Antimicrobial activity against intracellular beta-lactamase negative methicillin-susceptible Staphylococcus aureus ATCC 25923 infected in activated human THP-1 cells assessed as increase in bacterial count from original inoculum at low compound concentration after 24 hrs at pH 7.4. It is filed as functional.
Assay [10] concerns Staphylococcus aureus. Briefly: Antimicrobial activity against hospital acquired methicillin-resistant and vancomycin-intermediate Staphylococcus aureus NRS126 obtained from bloodstream infection of patient infected in human THP-1 cells assessed as decrease in bacterial count from original inoculum at high compound concentration after 24 hrs at pH 5.5. It is filed as functional. The method in brief: as §1

The test system of assay [11] is Staphylococcus aureus. In words: Bacteriostatic activity against intracellular beta-lactamase negative methicillin-susceptible Staphylococcus aureus ATCC 25923 infected in human Calu3 cells assessed as decrease in bacterial growth after 24 hrs at pH 7.4. It is filed as functional, Calu-3. The method in brief: (§4)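 Primary human skin keratinocytes or Calu-3 bronchial epithelial cells infected with MSSA ATCC 25923 at 5 × 10⁷ to 1 × 10⁸ bacteria/ml, 2 h internalization. Postphagocytosis inoculum 1.5 × 10⁶ to 3.0 × 10⁶ CFU/mg protein. Cloxacillin concentration range for 24 h; CFU/mg protein change vs. inoculum (n = 3). Hill fit gives Emin/Emax; static concentration by graphical interpolation.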

The subject of assay [12] is Staphylococcus aureus. In words: Antimicrobial activity against hospital acquired methicillin-resistant and vancomycin-intermediate Staphylococcus aureus VRS2 obtained from wound, skin and soft tissue infection of patient infected in human THP-1 cells assessed as increase in bacterial count from original inoculum at low compound concentration after 24 hrs at pH 5.5. The class given is functional. The method in brief: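 Human THP-1 macrophages infected with each S. aureus strain. Cloxacillin added extracellularly at about 0.01× to 100× the broth MIC measured at pH 5.5, with gentamicin 0.5 mg/liter to stop extracellular growth. Incubated 24 h. CFU counted per mg cell protein as change from the post-phagocytosis inoculum, n = 3. Emin, Emax and EC50 from a Hill fit; static concentration by graphical interpolation.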

Assay [13] has as its system Staphylococcus aureus. Briefly: Antimicrobial activity against constitutive beta-lactamase negative methicillin-resistant Staphylococcus aureus COL NRS100 infected in human THP-1 cells assessed as increase in bacterial count from original inoculum at low compound concentration after 24 hrs at pH 5.5. The class given is functional. The method in brief: as §1
The subject of assay [14] is Staphylococcus aureus. In words: Antimicrobial activity against intracellular beta-lactamase negative methicillin-susceptible Staphylococcus aureus ATCC 25923 infected in human Calu3 cells assessed as increase in bacterial count from original inoculum at low compound concentration after 24 hrs at pH 7.4. The class given is functional, Calu-3. Summed up: as §4
Assay [15] concerns Staphylococcus aureus. In words: Antimicrobial activity against beta-lactamase negative methicillin-susceptible Staphylococcus aureus ATCC 25923 by broth microdilution method at pH 5.5. It is filed as functional.
Assay [16] concerns Staphylococcus aureus. In words: Antimicrobial activity against hospital acquired methicillin-resistant Staphylococcus aureus ATCC 33591 infected in human THP-1 cells assessed as increase in bacterial count from original inoculum at low compound concentration after 24 hrs at pH 5.5. The class given is functional. The method in brief:
as §1

Assay [17] relates to Staphylococcus aureus. Briefly: Bacteriostatic activity against beta-lactamase negative methicillin-susceptible Staphylococcus aureus ATCC 25923 infected in human THP-1 cells assessed as decrease in bacterial growth after 24 hrs at pH 5.5. It is filed as functional. Summed up:
as §2

Assay [18] relates to Staphylococcus aureus. Briefly: Antimicrobial activity against intracellular hospital acquired methicillin-resistant Staphylococcus aureus ATCC 33591 infected in human Calu3 cells assessed as decrease in bacterial count from original inoculum at high compound concentration after 24 hrs at pH 7.4. It is filed as functional, Calu-3. The method in brief: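 Primary human skin keratinocytes or Calu-3 bronchial epithelial cells, given an inoculum of 5 × 10⁷ to 1 × 10⁸ bacteria/ml and 2 h for internalization. Post-phagocytosis load 1.5 × 10⁶ to 3.0 × 10⁶ CFU per mg cell protein. Cloxacillin dose range in mg/liter for 24 h, n = 3. Hill-derived Emin, Emax and EC50; static concentration interpolated.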

The test system of assay [19] is Staphylococcus aureus. Briefly: Antimicrobial activity against beta-lactamase negative methicillin-susceptible Staphylococcus aureus ATCC 25923 by broth microdilution method at pH 7.4. The class given is functional.
Assay [20] relates to Staphylococcus aureus. Briefly: Antimicrobial activity against hospital acquired methicillin-resistant Staphylococcus aureus ATCC 33591 by broth microdilution method at pH 7.4. It is filed as functional. The method in brief:
as §3

Assay [21] has as its system Staphylococcus aureus. In words: Antimicrobial activity against animal acquired methicillin-resistant Staphylococcus aureus N7112046 by broth microdilution method at pH 7.4. It is filed as functional.

As for `Cc1onc(-c2ccccc2Cl)c1C(=O)N[C@@H]1C(=O)N2[C@@H]1SC(C)(C)[C@@H]2C(=O)O` [CLOXACILLIN], the log10cfu in the assay on Staphylococcus aureus [1] is 2.6; in the assay on Staphylococcus aureus [3], 0.63; with Staphylococcus aureus [5], 2.63; in the assay with Staphylococcus aureus [6] it was 0.77; in the assay on Staphylococcus aureus [8] it was 2.76; with Staphylococcus aureus [9] it was 3.05. Moreover, the log10cfu was determined as 0.69 in the assay on Staphylococcus aureus [10]; 1.69 in the assay on Staphylococcus aureus [12]; 2.42 with Staphylococcus aureus [13]; 3.19 with Staphylococcus aureus [14]; 2.27 in the assay with Staphylococcus aureus [16]; 0.93 in the assay on Staphylococcus aureus [18]. Further, the Activity with Staphylococcus aureus [2] was determined as 1 mg/L; in the assay on Staphylococcus aureus [11] it was 1.6 mg/L; with Staphylococcus aureus [17], 11 ×MIC. Besides, the MIC in the assay on Staphylococcus aureus [4] was 0.25 mg/L (≈ 0.574 µM); with Staphylococcus aureus [7], 0.5 mg/L (≈ 1.15 µM); in the assay with Staphylococcus aureus [15], 0.06 mg/L (≈ 0.138 µM); in the assay on Staphylococcus aureus [19] it was 0.125 mg/L (≈ 0.287 µM); in the assay on Staphylococcus aureus [20], 16 mg/L (≈ 36.7 µM); in the assay with Staphylococcus aureus [21], 512 mg/L (≈ 1170 µM).
